This passage reports IC50 results from ChEMBL document CHEMBL3817728, “Synthesis, Evaluation, and Mechanism Study of Novel Indole-Chalcone Derivatives Exerting Effective Antitumor Activity Through Microtubule Destabilization in Vitro and in Vivo” (J Med Chem, 2016).

For one test, the system named is MCF7. In words: Cytotoxicity against human MCF7 cells assessed as cell viability after 48 hrs by MTT assay. The following applies: MCF7, 48 h. It counts as functional, cell-based. The procedure, abridged: (§1)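 Cancer cell lines treated with compound for 48 h, and viability read by MTT assay. IC50 given as mean ± SD from at least three independent experiments.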
(In general: Formazan colour is commonly taken as a measure of viable cells.)

A further test relates to A2780. In words: Cytotoxicity against human A2780 cells assessed as cell viability after 48 hrs by MTT assay. The following applies: A2780, 48 h. It counts as functional, cell-based. The method, boiled down:
as §1

For the next test, the system named is HeLa. In words: Cytotoxicity against human HeLa cells assessed as cell viability after 48 hrs by MTT assay. Type of test: functional, cell-based. The method, boiled down: as §1
A further test relates to A549. In words: Cytotoxicity against human A549 cells assessed as cell viability after 48 hrs by MTT assay. Type of test: functional, cell-based. Particulars: A549, 48 h. The procedure, abridged:
as §1

The nature of test [1]: Cytotoxicity against human Bel7402 cells assessed as cell viability after 48 hrs by MTT assay. It counts as functional, cell-based. The following applies: Bel-7402, 48 h. The procedure, abridged:
as §1

Test [2] is described as follows: Cytotoxicity against human HCT8 cells assessed as cell viability after 48 hrs by MTT assay. Type of test: functional, cell-based. Particulars: HCT-8, 48 h. The procedure, abridged: as §1
Another test deals with Tubulin (Sus scrofa, UniProt P02554+P02550). Kind of test: Inhibition of porcine brain tubulin polymerization measured every 60 secs for 60 mins by DAPI staining-based fluorescence assay.
A short description of test [3]: Cytotoxicity against human A2780/TAX cells assessed as growth inhibition after 48 hrs by MTT assay. It counts as functional, cell-based. The procedure, abridged:
(§2)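 Drug-resistant lines were tested by a 48 h MTT viability assay. IC50 was derived from dose-response curves and reported as mean ± SE of at least three independent experiments.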

Test [4] in a line: Cytotoxicity against human HCT8/VCT cells assessed as growth inhibition after 48 hrs by MTT assay. Type of test: functional, cell-based. The method, boiled down:
as §2

Test [5] is described as follows: Cytotoxicity against human A549/CDDP cells assessed as growth inhibition after 48 hrs by MTT assay. It counts as functional, cell-based. Particulars: A549, 48 h. The procedure, abridged:
as §2

Test [6] can be described thus: Cytotoxicity against human MCF7/DX cells assessed as growth inhibition after 48 hrs by MTT assay. Type of test: functional, cell-based. The method, boiled down: as §2

Regarding `COc1ccc2c(/C=C(\C)C(=O)c3cc(OC)c(OC)c(OC)c3)cn(CCO)c2c1`, the IC50 in the test on MCF7 was determined as 0.014 µM; in the test on A2780, 0.031 µM; in the test on HeLa it was 0.035 µM; in the test on A549, 0.025 µM; in [1], 0.021 µM; in test [2] it was 0.02 µM.
As for `COc1ccc2c(/C=C(\C)C(=O)c3cc(OC)c(OC)c(OC)c3)cn(CCBr)c2c1`, the IC50 in the test on MCF7 was found to be 0.389 µM; in the test with A2780, 0.274 µM; in the test with HeLa, 0.146 µM; in the test with A549 it was 0.126 µM; in test [1], 0.259 µM; in test [2] it was 0.169 µM.
As to `COc1ccc2c(/C=C/C(=O)c3ccc(OC)c4c3OC(C)(C)C=C4)c[nH]c2c1`, the IC50 is 0.056 µM with MCF7; 0.041 µM in the test on A2780; 0.049 µM in the test on HeLa; 4.39 µM against Tubulin; 0.055 µM with A549; 0.078 µM in test [1]. The IC50 in test [2] was 0.077 µM.
In the case of `COc1ccc2c(/C=C/C(=O)c3cc(OC)c(OC)c(OC)c3)cn(C)c2c1`, the IC50 with MCF7 came to 0.087 µM; in the test with A2780, 0.025 µM; with HeLa it was 0.062 µM; at Tubulin it was 3.48 µM; in the test with A549, 0.023 µM; in [1], 0.061 µM. Besides, in test [2], the IC50 was 0.047 µM.
On to `COc1ccc2[nH]cc(/C=C(\C)C(=O)c3cc(OC)c(OC)c(OC)c3)c2c1`, for which the IC50 in the test on MCF7 was determined as 0.033 µM; with A2780, 0.032 µM; in the test with HeLa, 0.078 µM; against Tubulin, 5.06 µM; in the test on A549, 0.074 µM; in test [1], 0.096 µM. Further, the 50% inhibitory concentration (IC50) in [2] was found to be 0.048 µM.
Take `COc1cc(C(=O)/C=C/c2c[nH]c3cccc(OC)c23)cc(OC)c1OC`: the IC50 (in the test on MCF7; with A2780; in the test with HeLa; in the test with A549; in test [1]; in [2]) was > 1 µM in each case.
Take `COc1cc(C(=O)/C=C/c2cn(C)c3cccc(OC)c23)cc(OC)c1OC`: the IC50 (in the test on MCF7; in the test with A2780; with HeLa; in the test with A549; in test [1]; in test [2]) was > 1 µM in each case.
Take `COc1ccc2[nH]cc(/C=C/C(=O)c3ccc(OC)c4c3OC(C)(C)C=C4)c2c1`: the IC50 came to 0.782 µM in the test with MCF7; 0.398 µM in the test with A2780; 0.327 µM with HeLa; 0.272 µM in the test with A549; 0.456 µM in test [1]; 0.557 µM in test [2].
With `COc1ccc2c(/C=C/C(=O)c3cc(OC)c(OC)c(OC)c3)c[nH]c2c1`, the IC50 came out at 0.246 µM in the test on MCF7; 0.118 µM with A2780; 0.261 µM in the test with HeLa; 0.224 µM with A549; 0.351 µM in test [1]; 0.274 µM in [2].
In the case of `COc1cc2c(c(OC)c1OC)C/C(=C\c1cccc3[nH]ccc13)C2=O`, the IC50 with MCF7 was 0.047 µM; with A2780, 0.035 µM; in the test on HeLa, 0.027 µM; in the test with A549 it was 0.026 µM; in [1], 0.035 µM; in test [2], 0.038 µM.
On to `COc1cc(C(=O)/C=C/c2cccc3[nH]ccc23)cc(OC)c1OC`, for which the IC50 was 0.05 µM in the test with MCF7; 0.041 µM in the test on A2780; 0.038 µM in the test with HeLa; 0.036 µM in the test on A549; 0.063 µM in test [1]; 0.057 µM in [2].
For `COc1cc(C(=O)/C=C/c2ccc3c(ccn3C)c2)cc(OC)c1OC`, the 50% inhibitory concentration (IC50) in the test on MCF7 turned out to be 0.061 µM; in the test with A2780 it was 0.045 µM; in the test on HeLa it was 0.057 µM; in the test with A549 it was 0.053 µM; in test [1], 0.077 µM; in test [2] it was 0.067 µM.
For `COc1ccc2c(c1)c(/C=C/C(=O)c1cc(OC)c(OC)c(OC)c1)cn2C`, the IC50 is 0.231 µM in the test on MCF7; 0.283 µM with A2780; 0.531 µM with HeLa; 0.164 µM with A549; 0.256 µM in [1]; 0.315 µM in [2].
As for `C=Cn1cc(/C=C(\C)C(=O)c2cc(OC)c(OC)c(OC)c2)c2ccc(OC)cc21`, the IC50 with MCF7 came to 0.064 µM; with A2780 it was 0.049 µM; in the test with HeLa it was 0.067 µM; in the test with A549, 0.089 µM; in test [1] it was 0.091 µM; in test [2], 0.079 µM.
Consider `CCn1cc(/C=C(\C)C(=O)c2cc(OC)c(OC)c(OC)c2)c2ccc(OC)cc21`, for which the IC50 in the test with MCF7 was 0.032 µM; in the test on A2780, 0.021 µM; with HeLa it was 0.065 µM; in the test on A549, 0.039 µM; in [1] it was 0.015 µM; in [2], 0.056 µM.
As to `COc1ccc2c(/C=C/C(=O)c3ccc(OC)c4c3OC(C)(C)C=C4)cn(C)c2c1`, the IC50 in the test on MCF7 was determined as 0.045 µM; in the test with A2780, 0.061 µM; in the test on HeLa, 0.093 µM; in the test on A549, 0.058 µM; in [1], 0.097 µM; in [2], 0.087 µM.
As for `COc1cc(C(=O)/C(C)=C/c2c[nH]c3cccc(OC)c23)cc(OC)c1OC`, the IC50 (in the test on MCF7; with A2780; with HeLa; in the test with A549; in test [1]; in test [2]) was > 1 µM throughout.
On to `COc1ccc2c(/C=C(\C)C(=O)c3cc(OC)c(OC)c(OC)c3)cn(CO)c2c1`, for which the IC50 came to 0.019 µM in the test on MCF7; 0.021 µM in the test with A2780; 0.013 µM with HeLa; 3.59 µM on Tubulin; 0.008 µM with A549; 0.009 µM in [1]. Besides, the IC50 in [2] worked out at 0.017 µM.
On to `COc1ccc(C(=O)/C=C/c2c[nH]c3cccc(OC)c23)c2c1C=CC(C)(C)O2`, for which the IC50 (in the test on MCF7; with A2780; with HeLa; in the test with A549; in test [1]; in test [2]) was > 1 µM each time.
As to `COc1ccc2[nH]cc(/C=C/C(=O)c3cc(OC)c(OC)c(OC)c3)c2c1`, the IC50 (in the test on MCF7; in the test with A2780; in the test on HeLa; with A549; in test [1]; in test [2]) was > 1 µM in each case.
Regarding `COc1cc(C(=O)/C=C/c2ccc3[nH]ccc3c2)cc(OC)c1OC`, the IC50 is 0.028 µM in the test with MCF7; 0.028 µM in the test on A2780; 0.022 µM in the test on HeLa; 0.033 µM in the test on A549; 0.034 µM in [1]; 0.034 µM in test [2].
For the compound `COc1ccc(C(=O)/C=C/c2cn(C)c3cccc(OC)c23)c2c1C=CC(C)(C)O2`, the IC50 (in the test with MCF7; with A2780; in the test with HeLa; in the test with A549; in [1]; in test [2]) was > 1 µM throughout.
With `COc1cc(C(=O)/C=C/c2cccc3c2ccn3C)cc(OC)c1OC`, the IC50 was determined as 0.038 µM in the test on MCF7; 0.023 µM in the test on A2780; 0.031 µM with HeLa; 0.03 µM with A549; 0.032 µM in test [1]; 0.041 µM in test [2].
Consider `COc1ccc2c(c1)c(/C=C/C(=O)c1ccc(OC)c3c1OC(C)(C)C=C3)cn2C`, for which the IC50 in the test on MCF7 is 0.567 µM; in the test on A2780 it was 0.497 µM; in the test on HeLa it was 0.415 µM; in the test on A549, 0.452 µM; in test [1], 0.389 µM; in test [2], 0.675 µM.
For the compound `CC(=O)O[C@H]1C(=O)[C@@]2(C)[C@H]([C@H](OC(=O)c3ccccc3)[C@]3(O)C[C@H](OC(=O)[C@H](O)[C@@H](NC(=O)c4ccccc4)c4ccccc4)C(C)=C1C3(C)C)[C@]1(OC(C)=O)CO[C@@H]1C[C@@H]2O` [PACLITAXEL], the IC50 is 5.68 µM in [3]; 0.125 µM in test [4]; 0.005 µM with A2780; 0.023 µM in test [5]; 0.135 µM in [6]; 0.019 µM in test [2].
In the case of `COc1ccc2c(/C=C(\C)C(=O)c3cc(OC)c(OC)c(OC)c3)cn(C)c2c1`, the IC50 turned out to be 0.042 µM in the test with MCF7; 0.034 µM in the test with A2780; 0.031 µM in the test on HeLa; 0.041 µM with A549; 0.028 µM in test [1]; 0.061 µM in [2].
Consider `COc1ccc2c(c1)c(/C=C(\C)C(=O)c1cc(OC)c(OC)c(OC)c1)cn2C`, for which the IC50 in the test with MCF7 was determined as 0.548 µM; in the test on A2780 it was 0.427 µM; in the test with HeLa, 0.235 µM; with A549, 0.331 µM; in test [1] it was 0.356 µM; in test [2], 0.726 µM.
Take `COc1cc(C(=O)/C(C)=C/c2cn(C)c3cccc(OC)c23)cc(OC)c1OC`: the IC50 (in the test with MCF7; with A2780; in the test on HeLa; in the test with A549; in test [1]; in test [2]) was > 1 µM throughout.
Consider `CCCn1cc(/C=C(\C)C(=O)c2cc(OC)c(OC)c(OC)c2)c2ccc(OC)cc21`, for which the IC50 amounted to 0.497 µM in the test with MCF7; 0.597 µM in the test with A2780; 0.531 µM in the test on HeLa; 0.514 µM with A549; 0.614 µM in test [1]; 0.679 µM in [2].

As usually defined, the IC50 is the concentration that inhibits the measured activity by half.
